Results taken from ChEMBL document CHEMBL1121590, “Synthesis and enzymatic and inotropic activity of some new 8-substituted and 6,8-disubstituted derivatives of adenosine cyclic 3',5'-monophosphate” (J Med Chem, 1980).
Activity calls are given as the source filed them. The rule behind the calls is not given here.

Tests used:
[1] = test system: Canis familiaris; experiment: Evaluated for dP/dt max in anesthetized dogs; type: functional, Canis lupus familiaris
How it was run: (§1)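 Adult mongrel dogs of either sex, induced with sodium methohexital and maintained on methoxyflurane, breathing spontaneously at 37 ± 1 °C. The right atrium was electrically paced, and the pacer was switched off periodically to obtain spontaneous rate. Dose was 3.1 mg/kg iv via the femoral vein. Catheter-tip transducers recorded aortic and LV pressure; LV dP/dt max indexed contractility. BP and rate were taken at the time of maximal % change in dP/dt max. 1–4 dogs were used per compound.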

[2] = test system: Canis familiaris; experiment: Inotropic change in blood pressure (systolic/diastolic mmHg) in anesthetized dog; -4/-9; type: functional, organism-based; conditions: Canis lupus familiaris; Artery; how it was run: as §1
[3] = Inhibition of cAMP phosphodiesterase preparation from rabbit lung at a substrate concentration of 0.14 uM
[4] = test system: Canis familiaris; experiment: Change in heart rate (beats/min) in anesthetized dog; type: functional, Canis lupus familiaris; how it was run: as §1
[5] = biological target: Phosphodiesterase 4 (Homo sapiens, UniProt P27815+Q08499+Q07343+Q08493); conditions: Oryctolagus cuniculus; Kidney
[6] = test system: Canis familiaris; experiment: Inotropic change in blood pressure (systolic/diastolic mmHg) in anesthetized dog; 6/-19; type: functional, organism-based; conditions: Canis lupus familiaris; Artery; how it was run: as §1
[7] = test system: Canis familiaris; experiment: Inotropic change in blood pressure (systolic/diastolic mmHg) in anesthetized dog; -6/-22; type: functional, organism-based; conditions: Canis lupus familiaris; Artery; how it was run: as §1
[8] = test system: Canis familiaris; experiment: Inotropic change in blood pressure (systolic/diastolic mmHg) in anesthetized dog; 2/-5; type: functional, organism-based; conditions: Canis lupus familiaris; Artery; how it was run: as §1
[9] = test system: Canis familiaris; experiment: Inotropic change in blood pressure (systolic/diastolic mmHg) in anesthetized dog; -8/-25; type: functional, organism-based; conditions: Canis lupus familiaris; Artery; how it was run: as §1
[10] = test system: Canis familiaris; experiment: Inotropic change in blood pressure (systolic/diastolic mmHg) in anesthetized dog; 0/-6; type: functional, Canis lupus familiaris, Artery; how it was run: as §1

Row | Compound | Change [1] [%] | Change [2] | I50 [3] [µM] | Change [4] [beats/min] | Hydrolysis [5] | Change [6] | Change [7] | Change [8] | Change [9] | Change [10] [%]
1 | CCN(CC)c1ncnc2c1nc(SCc1ccccc1)n2[C@@H]1O[C@@H]2COP(=O)(O)O[C@H]2[C@H]1O | 45 | inactive | 3.6 | 5 | < 0.05 | – | – | – | – | –
2 | CCCNc1ncnc2c1nc(SCc1ccccc1)n2[C@@H]1O[C@@H]2COP(=O)(O)O[C@H]2[C@H]1O | 127 | – | 3.6 | 24 | < 0.05 | inactive | – | – | – | –
3 | CCNc1ncnc2c1nc(SCc1ccccc1)n2[C@@H]1O[C@@H]2COP(=O)(O)O[C@H]2[C@H]1O | 80 | – | 2.5 | 10 | < 0.05 | – | inactive | – | – | –
4 | CCCCNc1ncnc2c1nc(SCc1ccccc1)n2[C@@H]1O[C@@H]2COP(=O)(O)O[C@H]2[C@H]1O | 84 | – | 20 | 0 | < 0.05 | – | – | inactive | – | –
5 | CN(C)c1ncnc2c1nc(SCc1ccccc1)n2[C@@H]1O[C@@H]2COP(=O)(O)O[C@H]2[C@H]1O | 61 | – | – | 15 | < 0.05 | – | – | – | inactive | –
6 | CNc1ncnc2c1nc(SCc1ccccc1)n2[C@@H]1O[C@@H]2COP(=O)(O)O[C@H]2[C@H]1O | 71 | – | 120 | 0 | < 0.05 | – | – | – | – | 0
